# Assay results from article PMC2229441 (The Journal of General Physiology, 1998).
# Read-outs that look alike come from different tables or passages of the source.
# Key:
# [1] = test system: patch-clamped mast cells; assay type: cell-based, rat
# Outline: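 Peritoneal mast cells from male Wistar rats (300–350 g), Percoll-purified, held in DMEM/F-12 with 2 mM glutamine at 37°C, 5% CO2. Test peptide is delivered through the patch pipette (IS 2 with 100 μM FURA-2 and EGTA buffering). Degranulation is tracked as membrane capacitance rise after patch rupture; delay is taken at 10% capacitance increase. [Ca2+]i is read from 340/380 nm ratios. Mean ± SEM (cells).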
# [2] = test system: PtX-treated mast cells; details: non–membrane-penetrating dyes; ref Wiesner et al., manuscript in preparation; cited from earlier work
molecule,measurement,setting,value
Nc1nc2c(ncn2[C@@H]2O[C@H](COP(=O)(O)OP(O)(O)=S)[C@@H](O)[C@H]2O)c(=O)[nH]1 [GDPβS],cells in which SP-induced exocytosis was inhibited,[1]; 1 mM GDPβS applied together with 5 μM SP through the patch pipette,four of five
Nc1nc2c(ncn2[C@@H]2O[C@H](COP(=O)(O)OP(=O)(O)OP(O)(O)=S)[C@@H](O)[C@H]2O)c(=O)[nH]1 [GTPγS],degranulation rate,"[1]; 2.5–5 μM, n = 25, mean ± SEM",0.05 ± 0.005 pF/s
same,degranulation rate,"[1]; 10–25 μM, n = 16, mean ± SEM",0.15 ± 0.03 pF/s
same,"shortest time delay, extrapolated to high concentrations",[1]; extrapolation of curves of Fig. 7,about 20 s
same,cells in which degranulation occurred,"[1]; intracellular application at similar concentrations as SP, IS 1",41 of 45
same,membrane capacitance increase in degranulating cells,"[1]; intracellular application, IS 1, mean ± SEM (SP n = 31)",2.7 ± 0.1 fold
carboxyfluorescein,translocation into PtX-treated mast cells,[2],not translocated
